Where “and” joins values, the source holds several entries; their conditions need not be identical. Equal values may be shown once. Entries after “also recorded” stand apart in the source; their conditions may differ.

The nature of data set [1]: Chemical stability of the inhibitors. The data set is classed as physicochemical. As to conditions: compound not in complex with HPPK.
Data set [2] addresses HPPK (Escherichia coli, UniProt P26281). Put plainly: Fluorometric titration of HPPK with inhibitor. The data set is classed as binding, E. coli. As to conditions: ratio of Kd values, 19 versus 17. The method in brief:
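Fluorescence titration of HPPK (initial 10 μM) with inhibitor dissolved in DMSO, added as aliquots from a 500 μM stock. Excitation/emission 420/450 nm or 450/480 nm depending on compound; slits 1 and 4 nm. Kd from nonlinear least-squares fit of fluorescence change to a quadratic single-site binding equation using total enzyme and total inhibitor concentrations.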

Another data set deals with E. coli HPPK (Escherichia coli, UniProt P26281). Put plainly: HPPK enzyme inhibition assay with [α-32P]-ATP. The data set is classed as biochemical. As to conditions: ratio of IC50 values, 19 versus 17.
E. coli HPPK, sequence (P26281 whole entry): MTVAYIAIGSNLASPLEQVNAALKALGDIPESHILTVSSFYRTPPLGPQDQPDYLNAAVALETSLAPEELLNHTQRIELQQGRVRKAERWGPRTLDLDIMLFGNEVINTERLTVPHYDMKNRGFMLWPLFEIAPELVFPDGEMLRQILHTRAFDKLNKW
Data set [3] addresses HPPK. Particulars: cited from earlier work.

HPPK (Escherichia coli, UniProt P26281), sequence (P26281 whole entry): as above

As for `Nc1nc2ncc(CNCCN3CCC(SC[C@H]4O[C@@H](n5cnc6c(N)ncnc65)[C@H](O)[C@@H]4O)CC3)nc2c(=O)[nH]1` [Compound 17, 2-amino-6-[(2-{4-[5-(6-amino-purin-9-yl)-3,4-dihydroxy-tetrahydro-furan-2-ylmethylsulfanyl]-piperidin-1-yl}-ethylamino)-methyl]-3H-pteridin-4-one], the chemical stability entry in data set [1] is recorded as “stable”. Still for that read-out and setting: the same measure for `CC1(C)Nc2nc(N)[nH]c(=O)c2N=C1CNCCN1CCC(SCC2OC(n3cnc4c(N)ncnc43)C(O)C2O)CC1` (centres unmarked) [Compound 18, 2-amino-6-[(2-{4-[5-(6-amino-purin-9-yl)-3,4-dihydroxy-tetrahydro-furan-2-ylmethylsulfanyl]-piperidin-1-yl}-ethylamino)-methyl]-7,7-dimethyl-7,8-dihydro-3H pteridin-4-one]: “not stable; also recorded: tends to degrade”. Consider `CC1(C)Nc2nc(N)[nH]c(=O)c2N=C1C(=O)NCCN1CCC(SC[C@H]2O[C@@H](n3cnc4c(N)ncnc43)[C@H](O)[C@@H]2O)CC1` [Compound 19, 2-amino-7,7-dimethyl-4-oxo-3,4,7,8-tetrahydro-pteridine-6-carboxylic acid (2-{4-[5-(6-amino-purin-9-yl)-3,4-dihydroxy-tetrahydro-furan-2-ylmethylsulfanyl]-piperidin-1-yl}-ethyl)-amide], for which, on HPPK [2], the “increased binding affinity over 17” value was 60 fold and ~ 60 fold. Besides, the “increased inhibition ability over 17” value at E. coli HPPK came to 30 fold. Further, the chemical stability entry in data set [1] is recorded as “stable”. `Nc1nc2c(c(=O)[nH]1)N=C(CO)CN2` [HP, 6-hydroxymethyl-7,8-dihydropterin]: at HPPK [3], the “Kd for the binding of HP to ligand-free HPPK” value is reported as “mM range” and the “Kd for the binding of HP to the HPPK MgATP complex” value is listed as “sub-μM range”. As usually defined, the Kd is the concentration at which binding is half-saturated. As for `Nc1ncnc2c1ncn2[C@@H]1O[C@H](COP(=O)(O)OP(=O)(O)OP(=O)(O)O)[C@@H](O)[C@H]1O` [MgATP], on HPPK [3] (read-out: Kd for the binding of MgATP to HPPK), the Kd is 2.6 to 4.5 µM.

Values taken from article PMC3257516 (Bioorganic & medicinal chemistry, 2011).
